Activity calls are given as the source filed them. The rule behind the calls is not given here.
Legend:
[1] = biological target: T1, Androgen receptor (Homo sapiens) (UniProt P10275); conditions: HeLa
T1 sequence (whole entry): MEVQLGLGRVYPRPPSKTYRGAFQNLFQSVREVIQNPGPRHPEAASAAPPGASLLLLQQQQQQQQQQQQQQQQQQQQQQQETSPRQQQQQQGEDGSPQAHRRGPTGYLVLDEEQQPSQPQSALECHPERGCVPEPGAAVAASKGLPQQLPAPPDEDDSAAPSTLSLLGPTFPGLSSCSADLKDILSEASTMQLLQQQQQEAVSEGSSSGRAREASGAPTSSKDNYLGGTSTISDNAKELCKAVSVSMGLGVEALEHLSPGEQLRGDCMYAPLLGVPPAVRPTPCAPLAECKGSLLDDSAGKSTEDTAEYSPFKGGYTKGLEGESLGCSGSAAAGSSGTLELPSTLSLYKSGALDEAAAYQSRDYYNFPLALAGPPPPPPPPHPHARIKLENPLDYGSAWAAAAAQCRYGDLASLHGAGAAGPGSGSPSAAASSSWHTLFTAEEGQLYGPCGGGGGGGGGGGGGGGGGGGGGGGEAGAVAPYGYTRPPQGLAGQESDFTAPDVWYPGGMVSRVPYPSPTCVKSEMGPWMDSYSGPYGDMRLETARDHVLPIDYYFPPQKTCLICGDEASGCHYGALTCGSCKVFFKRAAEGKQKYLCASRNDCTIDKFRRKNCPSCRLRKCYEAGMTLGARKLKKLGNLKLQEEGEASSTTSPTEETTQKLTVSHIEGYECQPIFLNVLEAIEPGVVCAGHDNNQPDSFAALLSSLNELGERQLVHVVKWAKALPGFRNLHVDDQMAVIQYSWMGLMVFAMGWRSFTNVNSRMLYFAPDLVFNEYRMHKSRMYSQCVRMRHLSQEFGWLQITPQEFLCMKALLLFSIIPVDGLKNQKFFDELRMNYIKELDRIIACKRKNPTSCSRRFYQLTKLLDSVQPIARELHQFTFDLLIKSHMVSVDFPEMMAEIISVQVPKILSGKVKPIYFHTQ

[2] = biological target: T1, Androgen receptor (Homo sapiens); conditions: HeLa; remark: listed apart in the source
[3] = biological target: T1, Androgen receptor (Homo sapiens); assay: Agonist activity at AR in human LNCAP cells assessed as effect on cell proliferation after 6 days; type: functional, cell-based
In short: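 LNCaP cells were pre-starved and plated in phenol red-free RPMI 1640 with 5% DCC-FBS. After overnight attachment, test compound was added without R1881 for 6 days. Proliferation was read by MTS (CellTiter 96 AQueous One). Agonism was scored +/− from the growth dose-response curve.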

Androgen receptor = biological target: T2, Androgen receptor (Homo sapiens, UniProt P10275); assay: Displacement of [3H]mibolerone from human AR expressed in CHO-K1 cells after 2 hrs by scintillation counting; type: cell-based
T2 sequence (P10275 whole entry): T1 sequence (whole entry)

[4] = Metabolic stability in human liver microsomes assessed as compound remaining at […] after 15 mins by LC-MS/MS analysis; type: ADME, Microsome; conditions: read-out: Stability
Mus musculus = organism: Mus musculus; assay: Antiandrogenic activity in castrated mouse assessed as reduction in testosterone-induced wet weight gain of seminal vesicle; type: functional
LNCaP = assay: Antitumor activity against human LNCAP cells xenografted in po dosed SCID mouse assessed as inhibition of tumor growth administered once daily in seven cycles of 5 days on and 2 days off schedule; type: functional, organism-based
In short: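 LNCaP cells (2×10^6) were injected subcutaneously into 6-week-old male SCID mice. At tumour size 90–400 mm³, mice were randomised and dosed orally in 5% gum arabic at 10 mL/kg body weight. Dosing ran as seven cycles of 5 days on, 2 days off, with n = 6 per group.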

Row | SMILES | EC5 [1] [µM] | EC5 [2] [µM] | Activity [3] | IC50 (Androgen receptor) [nM] | remaining [4] [%] | ED50 (Mus musculus) [mg/kg] | inhibition (LNCaP)
1 | CNS(=O)(=O)CCCN1C(=S)N(c2ccc(C#N)c(C(F)(F)F)c2)C(=O)C1(C)C | > 10 | 1.4 | inactive | 170 |  |  | 
2 | Cc1cc(C#N)c(C(F)(F)F)cc1N1C(=O)C(C)(C)N(CCCS(N)(=O)=O)C1=S |  | > 10 |  | > 5000 | 91 |  | 
3 | Cc1cc(N2C(=O)C(C)(C)N(CCCS(N)(=O)=O)C2=S)ccc1C#N |  | > 10 | inactive | > 1000 | 94 |  | 
4 | CC1(C)C(=O)N(c2ccc(C#N)c(C(F)(F)F)c2)C(=S)N1CCCS(=O)(=O)O | > 10 |  | Active | > 1000 |  |  | 
5 | CC1(C)C(=O)N(c2ccc(C#N)c(C(F)(F)F)c2)C(=S)N1CCS(N)(=O)=O | > 10 | 7.2 | inactive | 770 |  |  | 
6 | CC1(C)C(=O)N(c2ccc(C#N)c(C(F)(F)F)c2)C(=S)N1CCCNS(N)(=O)=O | > 10 | > 10 | inactive | > 1000 |  |  | 
7 | CC1(C)C(=O)N(c2ccc(C#N)c(C(F)(F)F)c2)C(=S)N1CCCc1nnn[nH]1 | > 10 |  | inactive | > 1000 |  |  | 
8 | COc1cc(N2C(=O)C(C)(C)N(CCCS(N)(=O)=O)C2=S)ccc1C#N |  | > 10 | Active | 1900 | 100 |  | 
9 | CN(C)S(=O)(=O)CCCN1C(=S)N(c2ccc(C#N)c(C(F)(F)F)c2)C(=O)C1(C)C | 0.11 |  | Active | 80 |  |  | 
10 | CC1(C)C(=O)N(c2ccc(C#N)c(C(F)(F)F)c2)C(=S)N1CCCCS(N)(=O)=O | > 10 | > 10 | inactive | > 1000 |  |  | 
11 | CC1(C)C(=O)N(c2ccc(C#N)c(C(F)(F)F)c2)C(=S)N1CCCNC(N)=O | 0.65 | 0.35 | inactive | 800 |  |  | 
12 | CN1C(=S)N(c2ccc(C#N)c(C(F)(F)F)c2)C(=O)C1(C)C | < 0.001 | 8e-05 | Active | 15 |  |  | 
13 | CC1(C)C(=O)N(c2ccc(C#N)c(C(F)(F)F)c2)C(=S)N1CCCC(=O)O | > 10 | > 10 | inactive | 3900 | 97 |  | 
14 | Cc1c(N2C(=O)C(C)(C)N(CCCS(N)(=O)=O)C2=S)ccc(C#N)c1C(F)(F)F |  | 2 | Active | 260 | 89 |  | 
15 | CC1(C)C(=O)N(c2ccc(C#N)c(C(F)(F)F)c2)C(=S)N1CCCC(N)=O | 3.6 | > 10 | inactive | 480 |  |  | 
16 | CC1(C)C(=O)N(c2ccc(C#N)c(Cl)c2)C(=S)N1CCCS(N)(=O)=O |  |  | inactive | 440 | 100 | 10 | Dose-dependent effect
17 | CC1(C)C(=O)N(c2ccc(C#N)c(C(F)(F)F)c2)C(=S)N1CCCS(N)(=O)=O | > 10 | > 10 | inactive | 400 | 95 |  | 
18 | CC1(C)C(=O)N(c2ccc(C#N)cc2)C(=S)N1CCCS(N)(=O)=O |  | > 10 |  | > 5000 | 92 |  | 
